This is an account of results in ChEMBL document CHEMBL1275480, “Role of global regulators and nucleotide metabolism in antibiotic tolerance in Escherichia coli” (2008).

For assay [1], the system named is Escherichia coli. The assay is described as follows: Antimicrobial activity against dksA deficient Escherichia coli K-12 BW-25113 assessed as decrease in persistence at 10 ug/ml after 3 hrs by time kill analysis relative to wild type. The assay is classed as functional, K-12 BW25113. The essentials:
(§1)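 Keio single-gene deletion strains of E. coli K-12 BW25113 and the parent strain. Cultures: 1 ml LB overnight at 37°C with aeration, then diluted 1:100 into MOPS minimal medium (0.1% succinate, 0.05% Casamino Acids) and grown 5 h to exponential phase (~2 × 10^8 CFU/ml). Challenged 3 h with ciprofloxacin 1 μg/ml, streptomycin 10 μg/ml or ampicillin 100 μg/ml. Samples taken before and after, diluted, spot-plated on LB agar for CFU. Triplicate, standard deviations.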

In assay [2] the test system is Escherichia coli. The assay is described as follows: Antimicrobial activity against yigB deficient Escherichia coli K-12 BW-25113 assessed as decrease in persistence at 10 ug/ml after 3 hrs by time kill analysis relative to wild type. The assay is classed as functional, K-12 BW25113. The essentials: as §1
The test system of assay [3] is Escherichia coli. The assay is described as follows: Antimicrobial activity against dnaJ deficient Escherichia coli K-12 BW-25113 assessed as decrease in persistence at 10 ug/ml after 3 hrs by time kill analysis. The assay is classed as functional, K-12 BW25113. The essentials:
as §1

The subject of assay [4] is Escherichia coli. Nature of the assay: Antimicrobial activity against dnaK deficient Escherichia coli K-12 BW-25113 assessed as decrease in persistence at 10 ug/ml after 3 hrs by time kill analysis. The assay is classed as functional, K-12 BW25113. The essentials: as §1
Assay [5] relates to Escherichia coli. Nature of the assay: Antimicrobial activity against ygfA deficient Escherichia coli K-12 BW-25113 assessed as decrease in persistence at 10 ug/ml after 3 hrs by time kill analysis relative to wild type. The assay is classed as functional, K-12 BW25113. The essentials: as §1
For assay [6], the system named is Escherichia coli. The assay is described as follows: Antimicrobial activity against surA deficient Escherichia coli K-12 BW-25113 assessed as survival rate at 10 ug/ml after 6 hrs by time kill analysis.
Assay [7] has as its system Escherichia coli. The assay is described as follows: Antimicrobial activity against apaH deficient Escherichia coli K-12 BW-25113 assessed as survival rate at 10 ug/ml after 6 hrs by time kill analysis.
In assay [8] the test system is Escherichia coli. Nature of the assay: Antimicrobial activity against Escherichia coli K-12 BW-25113 assessed as survival rate at 10 ug/ml after 6 hrs by time kill analysis.
Assay [9] relates to Escherichia coli. Nature of the assay: Antimicrobial activity against dksA deficient Escherichia coli K-12 BW-25113 assessed as decrease in persistence at 100 ug/ml after 3 hrs by time kill analysis. The assay is classed as functional, K-12 BW25113. The essentials: as §1
The subject of assay [10] is Escherichia coli. Nature of the assay: Antimicrobial activity against ygfA deficient Escherichia coli K-12 BW-25113 assessed as decrease in persistence at 100 ug/ml after 3 hrs by time kill analysis. The assay is classed as functional, K-12 BW25113. The essentials: as §1
Assay [11] relates to Escherichia coli. Nature of the assay: Antimicrobial activity against dnaK deficient Escherichia coli K-12 BW-25113 assessed as decrease in persistence at 100 ug/ml after 3 hrs by time kill analysis. The assay is classed as functional, K-12 BW25113. The essentials: as §1
Assay [12] relates to Escherichia coli. The assay is described as follows: Antimicrobial activity against dnaJ deficient Escherichia coli K-12 BW-25113 assessed as decrease in persistence at 100 ug/ml after 3 hrs by time kill analysis. The assay is classed as functional, K-12 BW25113. The essentials: as §1

In the case of `CN[C@@H]1[C@H](O[C@H]2[C@H](O[C@H]3[C@H](O)[C@@H](O)[C@H](N=C(N)N)[C@@H](O)[C@@H]3N=C(N)N)O[C@@H](C)[C@]2(O)C=O)O[C@@H](CO)[C@H](O)[C@H]1O` [STREPTOMYCIN], the “fold change (FC)” value was found to be 6 in the assay on Escherichia coli [1]; 10 in the assay with Escherichia coli [2]; 87 with Escherichia coli [3]; 66 with Escherichia coli [4]; 3 in the assay on Escherichia coli [5].
For the compound `CC1COc2c(N3CCN(C)CC3)c(F)cc3c(=O)c(C(=O)O)cn1c23` (configuration not stated) [OFLOXACIN], the Activity with Escherichia coli [6] worked out at 3.3%; with Escherichia coli [7], 1.7%; in the assay with Escherichia coli [8], 1.3%.
In the case of `CC1(C)S[C@@H]2[C@H](NC(=O)[C@H](N)c3ccccc3)C(=O)N2[C@H]1C(=O)O` [AMPICILLIN], the “fold change (FC)” value with Escherichia coli [9] was determined as 40; in the assay on Escherichia coli [10], 82; in the assay with Escherichia coli [11], 13; in the assay with Escherichia coli [12], 46.
